Source: ChEMBL document CHEMBL4513216, “Probing the Open Global Health Chemical Diversity Library for Multistage-Active Starting Points for Next-Generation Antimalarials” (ACS Infect Dis, 2020)

Assay: Toxicity liver stage against HepG2, at 10uM
Type: cell-based
Design: test concentration 10 uM, cell line HepG2-A16-CD81EGFP
Settings: human, HepG2-A16-CD81EGFP cells; read-out: INHIBITION
Procedure, shortened: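 Uninfected HepG2-A16-CD81EGFP cells, 3 × 10^3 per well, 1536-well, plated on prespotted compound at 10 μM final, parasite-free screening media added to match infected plates; puromycin 10 μM positive, DMSO 0.5% negative; run in parallel with 48 h PbLuc assay at 37 °C, 5% CO2; viability by CellTiter-Glo luminescence, normalized to controls.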
`CN(C(=O)c1ccncc1)c1nnc(C2CCOC2)s1` (centres undefined) gave a cytotoxicity at 10 µM of 3.57%.
`CN1CC2(CCN(C(=O)c3ccc(=O)n(C)c3)CC2)CC1=O` gave a cytotoxicity at 10 µM of -4.46%.
For `CC(C)C1=NOC2(CCN(Cc3c[nH]c4ccccc34)CC2)C1`, the cytotoxicity at 10 µM was 3.46%.
Work on `CCC(CC)C(=O)NC1CCCc2nc(N3CCOCC3)ncc21` (centres undefined) yielded a cytotoxicity at 10 µM of 4.99%.
`COCCO[C@H]1CCN(C(=O)c2cnccn2)[C@H]1Cc1ccncc1` showed a cytotoxicity at 10 µM of -70.3%.
`CN(C)C1CCN(C(=O)CCc2cc(Br)cs2)CC1` gave a cytotoxicity at 10 µM of -18%.
With `CC(C)c1nc(N2CCC(N3CCCCCC3)CC2)c2cnn(C)c2n1` the cytotoxicity at 10 µM was -135%.
Compound `CN(C)C(=O)c1cnc2n1CCN(Cc1cccc(C#N)c1)C2` has a cytotoxicity at 10 µM of -77.3%.
Compound `CCCOc1cccc(C(=O)N2CCCC(n3cncn3)C2)c1` (centres undefined) has a cytotoxicity at 10 µM of -4.39%.
`O=C(CN1CCCNC1=O)Nc1ccccc1SC(F)(F)F` showed a cytotoxicity at 10 µM of 12.7%.
Compound `Cc1cc(CC(=O)N2CCc3cc(Br)sc3C2)n[nH]1` has a cytotoxicity at 10 µM of 10.2%.
In the case of `COc1cc(-n2ccnc2-c2ccc(C(=O)O)s2)ccc1NC(C)=O`, the cytotoxicity at 10 µM is reported as 2.74%.
For `O=C(NCCNS(=O)(=O)c1cccc(Cl)c1)C1CCCO1` (centres undefined), the cytotoxicity at 10 µM was 11.5%.
`CC(C)(O)CNc1ccc(C#N)c(C(F)(F)F)c1` showed a cytotoxicity at 10 µM of 1.23%.
In the case of `CC(O)CNC(=O)Nc1ccc(Br)cc1Br` (centres undefined), the cytotoxicity at 10 µM is reported as -1.45%.
`c1ncn(Cc2nnc(C3CCN(C4CCOCC4)CC3)n2C2CC2)n1` showed a cytotoxicity at 10 µM of -3.51%.
With `NC(=O)c1cnc2n1CCN(C(=O)c1cccc(Cn3cccn3)c1)C2` the cytotoxicity at 10 µM was 4.35%.
`Cc1cc(CNC(=O)Nc2ccc(C(=O)NC3CC3)cc2)no1` gave a cytotoxicity at 10 µM of -0.396%.
Compound `O=C(c1ccc(F)cc1Cl)N1CCn2c(nnc2C(F)(F)F)C1` has a cytotoxicity at 10 µM of -6.7%.
`O=C(OCCNc1ncccn1)c1ccc(Br)s1` gave a cytotoxicity at 10 µM of -2.64%.
In the case of `CCCC(=O)Nc1ccc2c(c1)C1(CCOCC1)CN2CCOC`, the cytotoxicity at 10 µM is reported as -104%.
`FC(F)(F)c1ccnc(N2CCC(c3nccn3CC3CC3)CC2)n1` gave a cytotoxicity at 10 µM of 3.03%.
Compound `CCc1nnc(NC(=O)CCN2CC=C(c3cnn(C)c3)CC2)s1` has a cytotoxicity at 10 µM of 2.66%.
`CCc1nnc2n1CCN(Cc1nc3c(F)cccc3[nH]1)C2` gave a cytotoxicity at 10 µM of -8.06%.
In the case of `O=C(c1ccccc1)N1C[C@@H]2CCCO[C@@H]2[C@H](N2CCOCC2)C1`, the cytotoxicity at 10 µM is reported as -8.81%.
For `CCNS(=O)(=O)C1CCN(C(=O)c2ccc(CC)o2)C1` (centres undefined), the cytotoxicity at 10 µM was 5.45%.
Compound `Cc1cc(C)c2c(N3CCCN(C(=O)C4CCC4)CC3)ncnc2n1` has a cytotoxicity at 10 µM of -10.7%.
`CC(C)c1ccc(-n2ncc(C(=O)NCC3COC(C)(C)O3)c2N)cc1` (centres undefined) showed a cytotoxicity at 10 µM of -0.726%.
In the case of `CC(NC(=O)CCCc1ccc(Cl)cc1)c1n[nH]c(=O)[nH]1` (centres undefined), the cytotoxicity at 10 µM is reported as 3.26%.
Work on `CC(C)(C)OC(=O)NCC1CCCCN1Cc1ccncc1` (centres undefined) yielded a cytotoxicity at 10 µM of 9.04%.
`CCC(C)(NCC(=O)OC)c1nccs1` (centres undefined) gave a cytotoxicity at 10 µM of -12.7%.
Work on `Cc1cccc(-n2cnc(Cl)c2CO)c1` yielded a cytotoxicity at 10 µM of -11.8%.
`CC1(C)OC(=O)N(CC(=O)N2CCC(c3ccccc3F)C2)C1=O` (centres undefined) showed a cytotoxicity at 10 µM of 0.189%.
Compound `CCn1c(N)nc2cc(C(=O)NCCc3ccccc3F)cnc21` has a cytotoxicity at 10 µM of -1.83%.
Compound `CC1CCN(c2nc3ncc4c(c3c(=O)[nH]2)CC(C)(C)CC4=O)CC1` has a cytotoxicity at 10 µM of 3.49%.
With `COCCc1nc(-c2cnn3c(C)cc(C)nc23)no1` the cytotoxicity at 10 µM was 2.49%.
With `Cc1nc(C)n(CC2CCCCN2Cc2nnc(C3CC3)o2)n1` (centres undefined) the cytotoxicity at 10 µM was -10.7%.
`CC(C)c1nc(CSc2nnc(C3CC3)n2CC(N)=O)no1` showed a cytotoxicity at 10 µM of -147%.
Work on `COc1cccc2c(C)c(C(=O)N3CCNCC3C(N)=O)[nH]c12` (centres undefined) yielded a cytotoxicity at 10 µM of 1.67%.
`CN(C)C(=O)C1CCN(Cn2nc(-c3ccc(F)cc3)oc2=O)CC1` gave a cytotoxicity at 10 µM of -2.06%.
Work on `CC(C)c1ncc2c(n1)CN(Cc1nc(Cc3ccccc3)no1)CC2` yielded a cytotoxicity at 10 µM of -14.6%.
For `O=C(c1ccco1)N1CCc2c(nc(-c3ccncc3)[nH]c2=O)C1`, the cytotoxicity at 10 µM was 10.4%.
`Cc1cc(NC(=O)CNc2cccc(C(=O)N3CCCC(O)C3)c2)no1` (centres undefined) gave a cytotoxicity at 10 µM of -2.21%.
`CCN(CC1CCOC1)C(=O)Nc1ccc(OC)nc1` (centres undefined) showed a cytotoxicity at 10 µM of -4.2%.
Work on `O=C(Nc1cnc(C2CC2)nc1)N1CCCC1` yielded a cytotoxicity at 10 µM of -14.9%.
In the case of `Cc1ccc(C)c(OC(C)C(=O)Nc2cccnc2)c1` (centres undefined), the cytotoxicity at 10 µM is reported as 7.39%.
In the case of `COc1ccc2nnc(CCCC(=O)Nc3nc4c(s3)CCC4)n2n1`, the cytotoxicity at 10 µM is reported as -5.01%.
`Cc1nn(C)c(Cl)c1C1CCCN1CC(=O)NC1CCCCC1` (centres undefined) showed a cytotoxicity at 10 µM of 7.09%.
Work on `COCCN1CC[C@@H](O)[C@@H]1Cc1ccccc1` yielded a cytotoxicity at 10 µM of 3.67%.
In the case of `CCOc1ccc(Br)cc1C1CCCN1` (centres undefined), the cytotoxicity at 10 µM is reported as 5.01%.
With `CN(Cc1nc(C2CC2)no1)C(=O)CN1CC(c2ccccc2)CC1=O` (centres undefined) the cytotoxicity at 10 µM was 2.11%.
With `Cc1cc(CNc2cc(Cl)ccc2Cl)no1` the cytotoxicity at 10 µM was 18.9%.
`COCC1CCN(Cc2cc(O)c3c(C)ccc(C)c3n2)CC1` showed a cytotoxicity at 10 µM of -6.09%.
With `O=C(O)C1CCCN1c1nc(-c2ccc(Cl)c(Cl)c2)cc(C(F)(F)F)n1` (centres undefined) the cytotoxicity at 10 µM was 32.1%.
With `Cn1ccnc1C(=O)N1C[C@@H]2CCN(c3cnccn3)C[C@@H]2C1` the cytotoxicity at 10 µM was -97%.
For `CN(C)Cc1cncc2c1CCN(Cc1cnn(C)c1)C2`, the cytotoxicity at 10 µM was 4.13%.
`FC(F)(F)c1ccnc(N2CCCOCC2)c1` gave a cytotoxicity at 10 µM of -1.41%.
With `COCCCN(Cc1ccncc1)C(=O)CSc1ccc(F)cc1` the cytotoxicity at 10 µM was 0.807%.
In the case of `Cc1ccnc(NC(=O)CSCc2cccnc2)c1`, the cytotoxicity at 10 µM is reported as -42.2%.
For `OC1CCN(c2nc(-c3ccccc3)no2)CC1`, the cytotoxicity at 10 µM was -9.57%.
Compound `CCC1CN(CC(=O)N2CCCC2)CCN1CCOC` (centres undefined) has a cytotoxicity at 10 µM of -4.22%.
For `CC(C)N(CCSc1ncnc2[nH]ncc12)C(C)C`, the cytotoxicity at 10 µM was 0.25%.
Work on `O=C(c1cccc2c1OCCO2)N1CCCC(n2cccn2)C1` (centres undefined) yielded a cytotoxicity at 10 µM of -3.73%.
With `CCC(C)(C)NC(=O)CSCc1ccc(S(=O)(=O)N(C)C)o1` the cytotoxicity at 10 µM was 5.94%.
For `Cc1cccc(C)c1OCCCN1CCC(n2cncn2)CC1`, the cytotoxicity at 10 µM was -24.3%.
For `O=C1CCCN1CCC1CCN(C2CCCNC2)CC1` (centres undefined), the cytotoxicity at 10 µM was 2.37%.
In the case of `O=C(c1ccc(CN2CCCC2)cc1)N1CCCC(n2cccn2)C1` (centres undefined), the cytotoxicity at 10 µM is reported as -1.88%.
`Cc1cccc(CN2CCC3(CCCN(C(=O)c4ccsc4)C3)C2=O)n1` (centres undefined) showed a cytotoxicity at 10 µM of -1.14%.
For `Cc1cnc(-c2nc(O)c3c(n2)CN(C(=O)C2CCOC2)CC3)cn1` (centres undefined), the cytotoxicity at 10 µM was -6.76%.
In the case of `CCN1CCOCC12CCN(C(=O)c1ccsc1)CC2`, the cytotoxicity at 10 µM is reported as -146%.
With `O=C(c1cscn1)N1CCCCC1c1nc2cc(F)ccc2[nH]1` (centres undefined) the cytotoxicity at 10 µM was 7.59%.
Work on `CC(=O)NCC(=O)N1Cc2nccn2CC(CN2CCCC2=O)C1` (centres undefined) yielded a cytotoxicity at 10 µM of -76.9%.
Compound `O=C(c1cn(Cc2ccccc2)c2ncccc12)N1CCOCC1` has a cytotoxicity at 10 µM of -0.142%.
`Nc1ncc(CN2CCC(CCC(=O)NC3CC3)CC2)cn1` showed a cytotoxicity at 10 µM of 11.7%.
In the case of `O=C1CC(C(=O)NCc2ccccc2Oc2ccccc2F)CCN1` (centres undefined), the cytotoxicity at 10 µM is reported as -2.81%.
Work on `Cc1nc(CNC(=O)NCCC2=CCCC2)oc1C` yielded a cytotoxicity at 10 µM of -1.18%.
Work on `CCSCc1cccc(NC2CCN(C)C2=O)c1` (centres undefined) yielded a cytotoxicity at 10 µM of 1.18%.
With `COCCN(Cc1ccco1)Cc1nc(-c2ccsc2)no1` the cytotoxicity at 10 µM was 1.02%.
Compound `Cn1nccc1C(=O)N1Cc2cc(Cl)ccc2OC2(CCOCC2)C1` has a cytotoxicity at 10 µM of 19.7%.
With `CCc1ncc(C(=O)N(C)CC2Cc3ccccc3O2)cn1` (centres undefined) the cytotoxicity at 10 µM was -0.734%.
With `Cc1cc(C(=O)N2CC[C@]3(C[C@@H](OCc4ccccn4)CO3)C2)c(C)o1` the cytotoxicity at 10 µM was -78.7%.
`COc1cccc(CN2CCC3(COCc4cnc(N(C)C)nc43)C2)c1` (centres undefined) gave a cytotoxicity at 10 µM of 11.2%.
`COc1ccc(C(=O)N2CCN(CCO)CC2)c(F)c1` showed a cytotoxicity at 10 µM of -3.79%.
In the case of `CN(Cc1ccccc1)C(=O)CS(=O)(=O)Cc1ccc(Cl)c(Cl)c1`, the cytotoxicity at 10 µM is reported as 0.239%.
